Experimental data gathered from unrelated publications.
Compare with care: the assays were run in different laboratories.
Target: Tyrosine-protein kinase SYK (SYK, Homo sapiens, UniProt P43405)

Cc1sc(C(=O)NC2COC2)cc1-n1cc(NC(=O)Nc2c(F)cccc2Cl)cn1 — remaining activity (enzyme activity; inhibitor; 10 µM): 88.5%
Oc1cccc(-c2nc(N3CCOCC3)c3oc4ncccc4c3n2)c1 — remaining activity (enzyme activity; inhibitor; 10 µM): 69%
COc1cc(Cl)c(C(=O)N[C@@H](CN[C@H]2CC[C@@H](N)CC2)Cc2ccc(C#N)cc2)cc1-c1ccc(CN[C@H](C)c2ccc(C)cc2)o1 — remaining activity (enzyme activity; inhibitor; 1 µM): 97%
CS(=O)(=O)N1CCCC(NC(=O)[C@H](CCC2CCCCC2)NC(=O)c2ccc(CNc3ncnc4c3nnn4-c3ccccc3)cc2)C1 (stereo partly shown) — remaining binding (cell-free assay; competition with immobilised ligand; 0.1 µM): 88%
CS(=O)(=O)Nc1cccc(-c2csc(NC(=O)CSc3nc4nccnc4c(=O)n3CCc3ccccc3)n2)c1 — inhibition (enzyme activity; inhibitor; 10 µM): -1%
C=CC(=O)Nc1cc(Nc2nccc(Nc3cc(Cl)c(F)cc3C(C)(C)O)n2)c(OC)cc1N1CC[C@@H](N(C)C)C1 — inhibition (enzyme activity; inhibitor; 1 µM): 14%
O=C(Nc1cnn(-c2csc(C(=O)NC3COC3)c2)c1)Nc1c(F)cccc1Cl — remaining activity (enzyme activity; inhibitor; 5 µM): 90.3%
CC/C(=N\NC(=O)NCc1cccc(O)c1)c1ccc(O)c(C)c1O — inhibition (enzyme activity; inhibitor; 0.1 µM): 3.3%
Nc1nc(Nc2ccccc2)sc1C(=O)c1c(F)cccc1F — remaining activity (enzyme activity; inhibitor; 10 µM): 37%
CCS(=O)(=O)c1cc2cc(C[C@](O)(CC(C)(C)c3ccc(F)cc3C(N)=O)C(F)(F)F)[nH]c2cn1 — remaining binding (cell-free assay; competition with immobilised ligand; 1 µM): 100%
Cc1cnc(NC2CCOCC2)nc1-n1cnc(C(=O)NC(CN)c2cc(F)cc(Cl)c2)c1 (stereo not shown) — remaining activity (enzyme activity; inhibitor; radiometric; 1 µM): 94%
CN1CC(Oc2cnc(C#N)cc2-c2ccn3nc(NC(=O)C4CC4)cc3c2)C1 — inhibition (enzyme activity; inhibitor; 1 µM): 1%
N#CCCc1ccc2c(c1)-c1[nH]c3ccc([N+](=O)[O-])cc3c1CC(=O)N2 — remaining signal (cell-free assay; 0.5 µM): 58%
CCCOc1ccc([C@H]2[C@H](C(=O)O)[C@@H](c3ccc4c(c3)OCO4)CN2CC(=O)Nc2c(CC)cccc2CC)cc1 — remaining binding (cell-free assay; competition with immobilised ligand; 1 µM): 100%
CC(C)(O)[C@H]1CC[C@H](Nc2ccc3ncc(-c4cccc(C(F)(F)F)c4)n3n2)CC1 — remaining activity (enzyme activity; inhibitor; 1 µM): 72.3%
O=C(O)[C@H]1[C@H](Cn2nnc3ccccc3c2=O)CC[C@@H]1C(=O)c1ccc(OCCC2CCOCC2)cc1 — remaining binding (cell-free assay; competition with immobilised ligand; 1 µM): 76%
CC(C)(C)c1nc2c(s1)c1nc(N)ncc1c1ccc(NS(=O)(=O)c3c(F)cccc3F)c(F)c12 — remaining activity (enzyme activity; inhibitor; radiometric; 1 µM): 95%
Oc1cccc(-c2nc(N3CCOCC3)c3oc4ncccc4c3n2)c1 — remaining signal (cell-free assay; 0.5 µM): 94.2%
Cc1c(NC(=O)c2cc(C(N)=O)nc3cc(F)ccc23)c(C(F)(F)F)nn1Cc1ccc(C#N)cc1 — remaining binding (cell-free assay; competition with immobilised ligand; 1 µM): 95%
COc1cc(Nc2cnc(C#N)c(O[C@H](C)CN(C)C)n2)ncc1-c1cnn(C)c1 — remaining activity (enzyme activity; inhibitor; radiometric; 10 µM): 63%
FC(F)(F)Oc1cccc(-c2cnc3ccc(-c4ccncc4)nn23)c1 — activity vs control (enzyme activity; inhibitor; radiometric; 5 µM): 72%
Cc1nc(Cc2cccc(C(F)(F)F)c2)sc1-c1ccc(C(N)=O)nc1 — remaining binding (cell-free assay; competition with immobilised ligand; 1 µM): 100%
Cc1ccc(Nc2nccc(N(C)c3ccc4c(C)n(C)nc4c3)n2)cc1S(N)(=O)=O — inhibition (enzyme activity; inhibitor; 0.3 µM): 21%
CS(=O)(=O)NCC[C@H](NC(=O)c1cncc2c1cnn2-c1ccc(F)cc1)c1ccnc(S(C)(=O)=O)c1 — remaining binding (cell-free assay; competition with immobilised ligand; 1 µM): 100%
COc1ccc(COc2ccc(Cc3cnc(N)nc3N)cc2OC)cc1 — remaining signal (cell-free assay; 0.5 µM): 89%
CN(C)C1CCN(CC#Cc2nn(C3CCCC3)c3nc(NCc4ccccc4)ncc23)C1 (stereo not shown) — inhibition (enzyme activity; inhibitor; FRET; 10 µM): -1%
COc1cc2ncnc(Nc3ccc(Oc4ccccc4)c(C)c3C)c2cc1OC — inhibition (enzyme activity; inhibitor; 1 µM): 4%
CC(=O)N1CCC(c2ccc(C(=O)NC3=NCCN3)cc2C(F)(F)F)CC1 — remaining binding (cell-free assay; competition with immobilised ligand; 1 µM): 100%
Cc1cc(NC(=O)c2cccc3cc(-c4cccc5[nH]nc(N)c45)ccc23)ccc1F — activity vs control (enzyme activity; inhibitor; 0.1 µM): 109%
Cc1ccc(NC(=O)c2ccc(C)c(C(F)(F)F)c2)cc1C#Cc1nn(C2CCC(O)CC2)c2ncnc(N)c12 (stereo not shown) — remaining signal (cell-free assay; 10 µM): 95%
CNC(=O)c1cc(Oc2ccc(NC(=O)Nc3ccc(Cl)c(C(F)(F)F)c3)cc2)ccn1 — inhibition (enzyme activity; inhibitor; 0.3 µM): 3%
